Measured values reported in ChEMBL document CHEMBL6134765, “Rapid identification of novel indolylarylsulfone derivatives as potent HIV-1 NNRTIs via miniaturized CuAAC click-chemistry-based combinatorial libraries” (RSC Med Chem, 2025).
pEC50: −log10 of the molar value.

Legend:
[1] = biological target: Human immunodeficiency virus type 1 reverse transcriptase (Human immunodeficiency virus 1) (UniProt Q72547); assay: Inhibition of recombinant HIV-1 reverse transcriptase at 0.66 mM incubated for 1 hr by ELISA relative to control
In short: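 Each library compound was tested directly as the crude click mixture (diluted in DMSO to 2 mM per well) against HIV-1 RT at 0.66 mM, using an ELISA-based RT kit following the kit protocol. Blank controls held DMSO, TBTA, CuSO4·5H2O and sodium ascorbate. Inhibition is expressed as a percentage.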

[2] = system: Human immunodeficiency virus 1; assay: Antiviral activity against wild-type HIV-1 IIIB infected in human MT4 cells incubated for 5 days by spectrophometry based MTT assay; format: functional, organism-based; details: Human immunodeficiency virus 1, IIIB, MT4, 120 h
In short: (§1)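 MTT protection assay in MT-4 cells infected with HIV-1 IIIB or HIV-2 ROD. EC50 is the compound concentration giving 50% protection of the cultures against virus-induced cytotoxicity.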

[3] = system: Human immunodeficiency virus 2; assay: Antiviral activity against HIV-2 ROD infected in human MT4 cells incubated for 5 days by spectrophotometry based MTT assay; format: functional, organism-based; details: Human immunodeficiency virus 2, ROD, MT4, 120 h; in short: as §1
[4] = Cytotoxicity against human MT4 cells assessed as reduction in cell viability incubated for 5 days by MTT assay; format: toxicity, cell-based; details: time 5 day
In short: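 Mock-infected MT-4 cultures were read by MTT for cell viability. CC50 is the concentration that reduces viability by 50%.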

[5] = Selectivity index, ratio of CC50 for cytotoxicity against human MT4 cells to EC50 for antiviral activity against wild-type HIV-1 IIIB infected in human MT4 cells; format: toxicity, cell-based; details: read-out: Ratio CC50/EC50
In short: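 Selectivity index is calculated as CC50 (mock-infected MT-4, MTT) divided by EC50 (HIV-1 IIIB protection of MT-4, MTT).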

[6] = system: Human immunodeficiency virus 1; assay: Antiviral activity against HIV-1 harboring L100I mutant infected in human MT4 cells assessed as inhibition of virus induced cytotoxicity incubated for 5 days by spectrophometry based MTT assay; format: functional, organism-based; details: Human immunodeficiency virus 1, MT4, 120 h
In short: (§2)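 MT-4 cells (from Dr. N. Yamamoto, Yamaguchi University) infected with single-mutant (L100I, K103N, Y181C, Y188L, E138K) or double-mutant (F227L/V106A; RES056 = K103N/Y181C) HIV-1 strains. Protection against virus-induced cytotoxicity was read by the MTT method. EC50 is the concentration giving 50% protection of the cell cultures.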

[7] = system: Human immunodeficiency virus 1; assay: Antiviral activity against HIV-1 harboring K103N mutant infected in human MT4 cells assessed as inhibition of virus induced cytotoxicity incubated for 5 days by spectrophometry based MTT assay; format: functional, organism-based; details: Human immunodeficiency virus 1, MT4, 120 h; in short: as §2
[8] = system: Human immunodeficiency virus 1; assay: Antiviral activity against HIV-1 harboring Y181C mutant infected in human MT4 cells assessed as inhibition of virus induced cytotoxicity incubated for 5 days by spectrophometry based MTT assay; format: functional, organism-based; details: Human immunodeficiency virus 1, MT4, 120 h; in short: as §2
[9] = system: Human immunodeficiency virus 1; assay: Antiviral activity against HIV-1 harboring Y188L mutant infected in human MT4 cells assessed as inhibition of virus induced cytotoxicity incubated for 5 days by spectrophometry based MTT assay; format: functional, organism-based; details: Human immunodeficiency virus 1, MT4, 120 h; in short: as §2
[10] = system: Human immunodeficiency virus 1; assay: Antiviral activity against HIV-1 harboring E138K mutant infected in human MT4 cells assessed as inhibition of virus induced cytotoxicity incubated for 5 days by spectrophometry based MTT assay; format: functional, organism-based; details: Human immunodeficiency virus 1, MT4, 120 h; in short: as §2
[11] = system: Human immunodeficiency virus 1; assay: Antiviral activity against HIV-1 harboring F227L/V106A double mutant infected in human MT4 cells assessed as inhibition of virus induced cytotoxicity incubated for 5 days by spectrophometry based MTT assay; format: functional, organism-based; details: Human immunodeficiency virus 1, MT4, 120 h; in short: as §2
[12] = system: Human immunodeficiency virus 1; assay: Antiviral activity against HIV-1 harboring RES056 mutant infected in human MT4 cells assessed as inhibition of virus induced cytotoxicity incubated for 5 days by spectrophometry based MTT assay; format: functional, organism-based; details: Human immunodeficiency virus 1, MT4, 120 h; in short: as §2

For `Cc1cc(C)cc(S(=O)(=O)c2c(C(=O)NCc3cn(Cc4ccccc4[N+](=O)[O-])nn3)[nH]c3ccc(Cl)cc23)c1`, the inhibition [1] was over 85%, the pEC50 [2] was 7.62 and the pEC50 [3] was under 3.67. For the same compound, the CC50 at 120 h [4] was over 216 µM, the selectivity ratio [5] was over 9120 and the pEC50 [6] was 6.82. For the same compound, the pEC50 [7] was 6.29, the pEC50 [8] was 6.54 and the pEC50 [9] was 4.68. For the same compound, the pEC50 [10] was 6.82, the pEC50 [11] was 5.81 and the pEC50 [12] was under 3.71.
In the case of `Cc1cc(C)cc(S(=O)(=O)c2c(C(=O)NCc3cn(Cc4ccc(C(N)=O)cc4)nn3)[nH]c3ccc(Cl)cc23)c1`, the inhibition [1] was under 85%.
Work on `Cc1cc(C)cc(S(=O)(=O)c2c(C(=O)NCc3cn(CC(=O)Nc4ccc(Br)cc4)nn3)[nH]c3ccc(Cl)cc23)c1` yielded an inhibition [1] of over 85%, a pEC50 [2] of 7.17 and a pEC50 [3] of under 4.80. For the same compound, the CC50 at 120 h [4] was 15.8 µM, the selectivity ratio [5] was 231 and the pEC50 [6] was 6.42. It also gave a pEC50 [7] of 5.82, a pEC50 [8] of 6.27 and a pEC50 [9] of 5.39. The pEC50 [10] was 6.82, the pEC50 [11] was 5.73 and the pEC50 [12] was under 4.80.
`Cc1cn([C@H]2C[C@H](N=[N+]=[N-])[C@@H](CO)O2)c(=O)[nH]c1=O` [ZIDOVUDINE] gave a pEC50 [2] of 7.72, a CC50 at 120 h [4] of over 7.48 µM and a selectivity ratio [5] of over 397. It also gave a pEC50 [11] of 8.05 and a pEC50 [12] of 8.70.
In the case of `Cc1ccnc2c1NC(=O)c1cccnc1N2C1CC1` [NEVIRAPINE], the CC50 at 120 h [4] was over 15 µM, the selectivity ratio [5] was over 92 and the pEC50 [9] was at most 5.11. The pEC50 [11] was at most 5.27 and the pEC50 [12] was under 4.82.
`Cc1cc(C)cc(S(=O)(=O)c2c(C(=O)NCc3cn(-c4ccc5c(c4)OCO5)nn3)[nH]c3ccc(Cl)cc23)c1` gave an inhibition [1] of under 85%.
Work on `Cc1cc(C)cc(S(=O)(=O)c2c(C(=O)NCc3cn(-c4cc5ccccc5s4)nn3)[nH]c3ccc(Cl)cc23)c1` yielded an inhibition [1] of under 85%.
`Cc1cc(C)cc(S(=O)(=O)c2c(C(=O)NCc3cn(CCN4C(=O)c5ccccc5C4=O)nn3)[nH]c3ccc(Cl)cc23)c1` gave an inhibition [1] of under 85%.
Work on `COC(=O)c1cccc(-n2cc(CNC(=O)c3[nH]c4ccc(Cl)cc4c3S(=O)(=O)c3cc(C)cc(C)c3)nn2)c1` yielded an inhibition [1] of under 85%.
`Cc1cc(C)cc(S(=O)(=O)c2c(C(=O)NCc3cn(Cc4ccc(Cl)cc4)nn3)[nH]c3ccc(Cl)cc23)c1` showed an inhibition [1] of under 85%.
`Cc1ccc(Cn2cc(CNC(=O)c3[nH]c4ccc(Cl)cc4c3S(=O)(=O)c3cc(C)cc(C)c3)nn2)cc1` gave an inhibition [1] of under 85%.
`Cc1cc(C)cc(S(=O)(=O)c2c(C(=O)NCc3cn(Cc4ccc(C#N)cc4)nn3)[nH]c3ccc(Cl)cc23)c1` showed an inhibition [1] of under 85%.
Compound `Cc1cc(C)cc(S(=O)(=O)c2c(C(=O)NCc3cn(Cc4ccc(S(N)(=O)=O)cc4)nn3)[nH]c3ccc(Cl)cc23)c1` has an inhibition [1] of under 85%.
In the case of `Cc1cc(C)cc(S(=O)(=O)c2c(C(=O)NCc3cn(Cc4ccccc4Cl)nn3)[nH]c3ccc(Cl)cc23)c1`, the inhibition [1] was under 85%.
Compound `Cc1cc(C)cc(S(=O)(=O)c2c(C(=O)NCc3cn(Cc4ccc([N+](=O)[O-])cc4)nn3)[nH]c3ccc(Cl)cc23)c1` has an inhibition [1] of under 85%.
For `Cc1cc(C)cc(S(=O)(=O)c2c(C(=O)NCc3cn(Cc4ccc5ccccc5c4)nn3)[nH]c3ccc(Cl)cc23)c1`, the inhibition [1] was under 85%.
With `Cc1cc(C)cc(S(=O)(=O)c2c(C(=O)NCc3cn(CCc4ccsc4)nn3)[nH]c3ccc(Cl)cc23)c1` the inhibition [1] was under 85%.
`Cc1cc(C)cc(S(=O)(=O)c2c(C(=O)NCc3cn(Cc4ccccc4C#N)nn3)[nH]c3ccc(Cl)cc23)c1` gave an inhibition [1] of under 85%.
`Cc1cc(C#N)cc(C)c1Oc1nc(Nc2ccc(C#N)cc2)nc(N)c1Br` [ETRAVIRINE] showed a CC50 at 120 h [4] of over 6.33 µM, a selectivity ratio [5] of over 1640 and a pEC50 [11] of 7.74. For the same compound, the pEC50 [12] was 7.42.
`COc1ccccc1Cn1cc(CNC(=O)c2[nH]c3ccc(Cl)cc3c2S(=O)(=O)c2cc(C)cc(C)c2)nn1` gave an inhibition [1] of under 85%.
